Source: ChEMBL document CHEMBL3124833, “Achiral pyrazinone-based inhibitors of the hepatitis C virus NS3 protease and drug-resistant variants with elongated substituents directed toward the S2 pocket” (J Med Chem, 2014)
≈ marks a conversion by molar mass, not a printed value. One block for each compound: values may come before it.

Columns and labels:
[1] = Inhibition of full-length wild-type HCV NS3 protease; design: species or system Hepacivirus hominis
Procedure, shortened: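 Ki was determined in vitro with full-length NS3 protease (genotype 1a construct, expressed and purified by earlier methods) and the central part of NS4A as cofactor.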

[2] = Half life in human liver microsomes at 1 uM by LC-MS/MS analysis; type: ADME
Procedure, shortened: (§1)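 Compounds were incubated with pooled human liver microsomes (0.5 mg/mL) over 0–40 min. In vitro t1/2 and intrinsic clearance (Clint, μL/min/mg) were calculated with previously published models.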

[3] = Intrinsic clearance in human liver microsomes at 1 uM up to 40 mins by LC-MS/MS analysis in presence of NADPH; type: ADME; procedure, shortened: as §1
[4] = Apparent permeability from apical to basolateral side in human Caco2 cells at 10 uM by LC-MS analysis; type: ADME, cell-based; details: Caco-2
Procedure, shortened: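 Apparent permeability coefficients (Papp) were derived from transport rates across Caco-2 cell monolayers. The assay used a modified, more physiological medium because the compounds adsorbed strongly to plasticware.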

[5] = Solubility of the compound in phosphate buffered saline at pH 7.4 after 1 hr by LC-MS/MS analysis; type: physicochemical
Procedure, shortened: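 Solubility was measured in phosphate-buffered saline at pH 7.4 with a final DMSO concentration of 1%.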

NS3 protease [6] = target: NS3 protease (Hepacivirus C, UniProt C1KIQ2, D168V); assay: Inhibition of full-length HCV NS3 protease D168V mutant; design: species or system Hepacivirus hominis
Procedure, shortened: (§2)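 Ki determined in vitro against full-length NS3 protease variants carrying A156T, D168V or R155K substitutions, with the central part of NS4A as cofactor. Enzymes were expressed and purified by previously published methods. The R155K variant (genotype 1a) had the Arg→Lys change introduced at position 155 by PCR.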

NS3 protease [7] = target: NS3 protease (Hepatitis C virus subtype 1b, UniProt Q0ZMF1, A156T); assay: Inhibition of full-length HCV NS3 protease A156T mutant; design: species or system Hepacivirus hominis; procedure, shortened: as §2

Ki [1]: 330 nM
Structure (SMILES): CC(C)(C)NC(=O)Nc1nc(Cl)c(Cc2ccc3ccccc3c2)n(CC(=O)Nc2ccccc2C(=O)NS(=O)(=O)c2ccc(C(F)(F)F)cc2)c1=O

Ki [1]: 2100 nM
Structure (SMILES): CC(C)(C)NC(=O)Nc1nc(Cl)c(-c2ccccc2-c2cccnc2)n(CC(=O)Nc2ccccc2C(=O)NS(=O)(=O)c2ccc(C(F)(F)F)cc2)c1=O

Ki [1]: 7100 nM
Structure (SMILES): CC(C)(C)NC(=O)Nc1nc(Cl)c(Cc2ccccc2)n(CC(=O)NC(CC2CCC2)C(=O)C(N)=O)c1=O (configuration not stated)

Ki [1]: 390 nM
Structure (SMILES): CC(C)(C)NC(=O)Nc1nc(Cl)c(-c2cccc(-c3cccnc3)c2)n(CC(=O)Nc2ccccc2C(=O)NS(=O)(=O)c2ccc(C(F)(F)F)cc2)c1=O

Ki [1]: 3800 nM
Structure (SMILES): Cc1c(Cl)nc(NC(=O)OC(C)(C)C)c(=O)n1C(C(=O)Nc1ccccc1C(=O)NS(=O)(=O)c1ccc(C(F)(F)F)cc1)c1ccccc1 (configuration not stated)

Structure (SMILES): Cc1c(Cl)nc(NC(=O)NC(C)(C)C)c(=O)n1C(C(=O)Nc1ccccc1C(=O)NS(=O)(=O)c1ccc(C(F)(F)F)cc1)c1ccccc1 (racemic)
half-life at 1 µM [2]: 54 min | microsomal CLint at 1 µM [3]: 26 µL/min/mg | Papp A→B at 10 µM [4]: 1.1 ×10⁻⁶ cm/s | solubility at 1 h [5]: 38 µM (≈ 27.3 µg/mL) | Ki (NS3 protease [6]): 1260 nM | Ki (NS3 protease [7]): 930 nM | Ki [1]: 390 nM

Ki [1]: 1100 nM
Structure (SMILES): CC(C)(C)NC(=O)Nc1nc(Cl)c(Cc2ccccc2-c2cccnc2)n(CC(=O)Nc2ccccc2C(=O)NS(=O)(=O)c2ccc(C(F)(F)F)cc2)c1=O

Ki [1]: 380 nM
Structure (SMILES): CC(C)(C)NC(=O)Nc1nc(Cl)c(-c2ccc(Br)cc2)n(CC(=O)Nc2ccccc2C(=O)NS(=O)(=O)c2ccc(C(F)(F)F)cc2)c1=O

Ki [1]: 660 nM
Structure (SMILES): CC(C)(C)NC(=O)Nc1nc(Cl)c(Cc2ccccc2)n(CC(=O)Nc2ccccc2C(=O)NS(=O)(=O)c2ccc(C(F)(F)F)cc2)c1=O

Structure (SMILES): CCC[C@H](NC(=O)[C@@H]1[C@H]2CCC[C@H]2CN1C(=O)[C@@H](NC(=O)[C@@H](NC(=O)c1cnccn1)C1CCCCC1)C(C)(C)C)C(=O)C(=O)NC1CC1 [TELAPREVIR]
Ki (NS3 protease [6]): 3.9 nM | Ki (NS3 protease [7]): 6100 nM | Ki [1]: 15 nM

half-life at 1 µM [2]: 81 min | microsomal CLint at 1 µM [3]: 17 µL/min/mg | Papp A→B at 10 µM [4]: 4 ×10⁻⁶ cm/s | solubility at 1 h [5]: 22 µM (≈ 16.5 µg/mL) | Ki [1]: 560 nM
Structure (SMILES): CC(C)(C)NC(=O)Nc1nc(Cl)c(COCc2ccccc2)n(CC(=O)Nc2ccccc2C(=O)NS(=O)(=O)c2ccc(C(F)(F)F)cc2)c1=O

Structure (SMILES): CC(C)(C)NC(=O)Nc1nc(Cl)c(-c2ccc(-c3cccnc3)cc2)n(CC(=O)Nc2ccccc2C(=O)NS(=O)(=O)c2ccc(C(F)(F)F)cc2)c1=O
half-life at 1 µM [2]: 82 min | microsomal CLint at 1 µM [3]: 17 µL/min/mg | Papp A→B at 10 µM [4]: 7 ×10⁻⁶ cm/s | solubility at 1 h [5]: 53 µM (≈ 41.5 µg/mL) | Ki (NS3 protease [6]): 1520 nM | Ki (NS3 protease [7]): 740 nM | Ki [1]: 440 nM

Structure (SMILES): CC(C)(C)NC(=O)Nc1nc(Cl)c(CCC2CCCCC2)n(CC(=O)Nc2ccccc2C(=O)NS(=O)(=O)c2ccc(C(F)(F)F)cc2)c1=O
half-life at 1 µM [2]: 27 min | microsomal CLint at 1 µM [3]: 52 µL/min/mg | Papp A→B at 10 µM [4]: 0.12 ×10⁻⁶ cm/s | solubility at 1 h [5]: 31 µM (≈ 22.9 µg/mL) | Ki (NS3 protease [6]): 320 nM | Ki (NS3 protease [7]): 170 nM | Ki [1]: 110 nM

Structure (SMILES): COc1ccc2c(O[C@@H]3C[C@H]4C(=O)N[C@]5(C(=O)O)C[C@H]5/C=C\CCCCC[C@H](NC(=O)OC5CCCC5)C(=O)N4C3)cc(-c3csc(NC(C)C)n3)nc2c1 [CILUPREVIR]
Ki (NS3 protease [6]): 200 nM | Ki (NS3 protease [7]): 120 nM | Ki [1]: 0.089 nM

Ki [1]: 6200 nM
Structure (SMILES): Cc1c(Cl)nc(NC(=O)NC(C)(C)C)c(=O)n1C(C(=O)NC(CC1CCC1)C(=O)C(N)=O)c1ccccc1 (configuration not stated)

Ki [1]: 1900 nM
Structure (SMILES): CC(C)(C)NC(=O)Nc1nc(Cl)cn(CC(=O)Nc2ccccc2C(=O)NS(=O)(=O)c2ccc(C(F)(F)F)cc2)c1=O

half-life at 1 µM [2]: 42 min | microsomal CLint at 1 µM [3]: 33 µL/min/mg | Papp A→B at 10 µM [4]: 0.04 ×10⁻⁶ cm/s | solubility at 1 h [5]: 21 µM (≈ 14.7 µg/mL) | Ki [1]: 160 nM
Structure (SMILES): CCCCCc1c(Cl)nc(NC(=O)NC(C)(C)C)c(=O)n1CC(=O)Nc1ccccc1C(=O)NS(=O)(=O)c1ccc(C(F)(F)F)cc1

Ki [1]: 440 nM
Structure (SMILES): CC(C)(C)NC(=O)Nc1nc(Cl)c(Cc2ccc(Br)cc2)n(CC(=O)Nc2ccccc2C(=O)NS(=O)(=O)c2ccc(C(F)(F)F)cc2)c1=O

half-life at 1 µM [2]: > 100 min | microsomal CLint at 1 µM [3]: < 13 µL/min/mg | Papp A→B at 10 µM [4]: 0.3 ×10⁻⁶ cm/s | solubility at 1 h [5]: 23 µM (≈ 16.9 µg/mL) | Ki [1]: 120 nM
Structure (SMILES): CC(C)(C)NC(=O)Nc1nc(Cl)c(CCc2ccccc2)n(CC(=O)Nc2ccccc2C(=O)NS(=O)(=O)c2ccc(C(F)(F)F)cc2)c1=O

Ki [1]: 810 nM
Structure (SMILES): CC(C)(C)NC(=O)Nc1nc(Cl)c(Cc2cccc(-c3cccnc3)c2)n(CC(=O)Nc2ccccc2C(=O)NS(=O)(=O)c2ccc(C(F)(F)F)cc2)c1=O

Ki [1]: 140 nM
Structure (SMILES): CC(C)(C)NC(=O)Nc1nc(Cl)c(CCCc2ccccc2)n(CC(=O)Nc2ccccc2C(=O)NS(=O)(=O)c2ccc(C(F)(F)F)cc2)c1=O

Ki [1]: 250 nM
Structure (SMILES): CC(C)(C)NC(=O)Nc1nc(Cl)c(Cc2ccccc2Br)n(CC(=O)Nc2ccccc2C(=O)NS(=O)(=O)c2ccc(C(F)(F)F)cc2)c1=O

Ki [1]: 700 nM
Structure (SMILES): CC(C)(C)NC(=O)Nc1nc(Cl)c(Cc2ccccc2)n(C(C(=O)Nc2ccccc2C(=O)NS(=O)(=O)c2ccc(C(F)(F)F)cc2)c2ccccc2)c1=O (configuration not stated)

Ki [1]: 600 nM
Structure (SMILES): CC(C)(C)NC(=O)Nc1nc(Cl)c(-c2cccc(Br)c2)n(CC(=O)Nc2ccccc2C(=O)NS(=O)(=O)c2ccc(C(F)(F)F)cc2)c1=O

Ki [1]: 290 nM
Structure (SMILES): CC(C)(C)NC(=O)Nc1nc(Cl)c(Cc2cccc3ccccc23)n(CC(=O)Nc2ccccc2C(=O)NS(=O)(=O)c2ccc(C(F)(F)F)cc2)c1=O

Ki [1]: 540 nM
Structure (SMILES): CC(C)(C)NC(=O)Nc1nc(Cl)c(Cc2ccc(-c3cccnc3)cc2)n(CC(=O)Nc2ccccc2C(=O)NS(=O)(=O)c2ccc(C(F)(F)F)cc2)c1=O

Ki [1]: 400 nM
Structure (SMILES): CC(C)(C)NC(=O)Nc1nc(Cl)c(-c2ccccc2Br)n(CC(=O)Nc2ccccc2C(=O)NS(=O)(=O)c2ccc(C(F)(F)F)cc2)c1=O

Ki [1]: 290 nM
Structure (SMILES): CC(C)(C)NC(=O)Nc1nc(Cl)c(Cc2cccc(Br)c2)n(CC(=O)Nc2ccccc2C(=O)NS(=O)(=O)c2ccc(C(F)(F)F)cc2)c1=O
